Assay results published in ChEMBL document CHEMBL2413016, “Synthesis and in vivo evaluation of [(18)F]2-(4-(4-(2-(2-fluoroethoxy)phenyl)piperazin-1-yl)butyl)-4-methyl-1,2,4-triazine-3,5(2H,4H)-dione ([(18)F]FECUMI-101) as an imaging probe for 5-HT1A receptor agonist in nonhuman primates” (Bioorg Med Chem, 2013).

Tests used:
[1] = Tmax in baboon cerebellum at 111 +/- 18 MBq, iv by PET analysis; format: ADME, organism-based; conditions: papio anubis, in vivo
How it was run: (§1)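 Two fasted male baboons were given ketamine (10 mg/kg im) and kept under 1.5–2.0% isoflurane, with core temperature held at 37 °C. Tracer in 10% ethanol/90% saline was given as an iv bolus, and 3-D emission data were acquired for 180 min. Regional time-activity curves came from regions of interest, with right and left regions averaged.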

[2] = Tmax in baboon insula cortex at 111 +/- 18 MBq, iv by PET analysis; format: ADME, organism-based; conditions: papio anubis, in vivo; how it was run: as §1
Nucleic Acid [3] = experiment: Ratio of drug level in prefrontal cortex to cerebellum in baboon at 111 +/- 18 MBq, iv after 175 mins by PET analysis; format: ADME, organism-based; conditions: papio anubis, in vivo
Nucleic Acid [4] = experiment: Ratio of drug level in amygdala to cerebellum in baboon at 111 +/- 18 MBq, iv after 175 mins by PET analysis; format: ADME, organism-based; conditions: papio anubis, in vivo
[5] = Tmax in baboon striatum at 111 +/- 18 MBq, iv by PET analysis; format: ADME, organism-based; conditions: papio anubis, in vivo
How it was run: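 Baseline PET in two fasted male baboons on an ECAT EXACT HR+ scanner. Animals were immobilized with ketamine (10 mg/kg im), kept on 1.5–2.0% isoflurane via endotracheal tube, held at 37 °C core temperature, and hydrated with 0.9% NaCl. Radiotracer in 10% ethanol/saline was given as an iv bolus. Emission was recorded for 180 min in 3-D mode. Region time-activity curves used right/left averaged ROIs.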

[6] = Metabolic stability of the compound in baboon plasma assessed as unmetabolized parent fraction after 30 mins by HPLC analysis; format: ADME, cell-free; conditions: papio anubis, read-out: Stability
How it was run: (§2)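 Radiotracer given as an iv bolus to anesthetized baboons. Arterial blood was drawn at 2, 12, 30, 60, 90, 120, 150 and 180 min and centrifuged at 2000 rpm for 1 min. Plasma was mixed with acetonitrile, vortexed and spun at 14,000 rpm for 4 min. The supernatant was counted, then analysed by reversed-phase HPLC with radioactivity detection. Parent percentage was corrected for background and decay, with a QC standard run at the start and end.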

[7] = Drug uptake in baboon prefrontal cortex at 111 +/- 18 MBq, iv by PET analysis in presence of WAY100635; format: ADME, organism-based; conditions: papio anubis, in vivo
How it was run: (§3)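 Baboon PET run as for baseline: ketamine/isoflurane anesthesia, iv bolus of tracer, 180 min 3-D acquisition, right and left regions averaged. WAY100635 maleate (0.5 mg/kg iv in 12 mL saline) was given at 50–60 min after tracer injection as a chase/blocking challenge.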

[8] = Tmax in baboon hippocampus at 111 +/- 18 MBq, iv by PET analysis; format: ADME, organism-based; conditions: papio anubis, in vivo; how it was run: as §1
Plasma = experiment: Binding to human plasma proteins
Nucleic Acid [9] = experiment: Ratio of drug level in anterior cingulate cortex to cerebellum in baboon at 111 +/- 18 MBq, iv after 175 mins by PET analysis; format: ADME, organism-based; conditions: papio anubis, in vivo
Nucleic Acid [10] = experiment: Ratio of drug level in insular cortex to cerebellum in baboon at 111 +/- 18 MBq, iv after 175 mins by PET analysis; format: ADME, organism-based; conditions: papio anubis, in vivo
[11] = Drug uptake in baboon hippocampus at 111 +/- 18 MBq, iv by PET analysis in presence of WAY100635; format: ADME, organism-based; conditions: papio anubis, in vivo; how it was run: as §3
[12] = Metabolic stability of the compound in baboon plasma assessed as unmetabolized parent fraction after 180 mins by HPLC analysis; format: ADME, cell-free; conditions: papio anubis, read-out: Stability; how it was run: as §2
[13] = Drug uptake in baboon insular cortex at 111 +/- 18 MBq, iv by PET analysis in presence of WAY100635; format: ADME, organism-based; conditions: papio anubis, in vivo; how it was run: as §3
[14] = Drug uptake in baboon temporal cortex at 111 +/- 18 MBq, iv by PET analysis in presence of WAY100635; format: ADME, organism-based; conditions: papio anubis, in vivo; how it was run: as §3
[15] = Metabolic stability of the compound in baboon plasma assessed as unmetabolized parent fraction after 12 mins by HPLC analysis; format: ADME, cell-free; conditions: papio anubis, read-out: Stability; how it was run: as §2
Papio anubis = experiment: Drug metabolism in baboon at 111 +/- 18 MBq, iv after 2 to 180 mins; format: ADME, organism-based; conditions: in vivo; how it was run: as §2
[16] = Tmax in baboon amygdala at 111 +/- 18 MBq, iv by PET analysis; format: ADME, organism-based; conditions: papio anubis, in vivo; how it was run: as §1
[17] = Metabolic stability of the compound in baboon plasma assessed as unmetabolized parent fraction after 150 mins by HPLC analysis; format: ADME, cell-free; conditions: papio anubis, read-out: Stability; how it was run: as §2
[18] = Drug uptake in baboon cerebellum at 111 +/- 18 MBq, iv by PET analysis in presence of WAY100635; format: ADME, organism-based; conditions: papio anubis, in vivo; how it was run: as §3
[19] = Tmax in baboon prefrontal cortex at 111 +/- 18 MBq, iv by PET analysis; format: ADME, organism-based; conditions: papio anubis, in vivo; how it was run: as §1
Nucleic Acid [20] = experiment: Ratio of drug level in hippocampus to cerebellum in baboon at 111 +/- 18 MBq, iv after 175 mins by PET analysis; format: ADME, organism-based; conditions: papio anubis, in vivo
[21] = Drug uptake in baboon caudate at 111 +/- 18 MBq, iv by PET analysis in presence of WAY100635; format: ADME, organism-based; conditions: papio anubis, in vivo; how it was run: as §3
[22] = Metabolic stability of the compound in baboon plasma assessed as unmetabolized parent fraction after 2 mins by HPLC analysis; format: ADME, cell-free; conditions: papio anubis, read-out: Stability; how it was run: as §2
[23] = Drug uptake in baboon thalamus at 111 +/- 18 MBq, iv by PET analysis in presence of WAY100635; format: ADME, organism-based; conditions: papio anubis, in vivo; how it was run: as §3
Nucleic Acid [24] = experiment: Ratio of drug level in dorsal raphe nucleus to cerebellum in baboon at 111 +/- 18 MBq, iv after 175 mins by PET analysis; format: ADME, organism-based; conditions: papio anubis, in vivo
[25] = Tmax in baboon cingulate cortex at 111 +/- 18 MBq, iv by PET analysis; format: ADME, organism-based; conditions: papio anubis, in vivo; how it was run: as §1
Nucleic Acid [26] = experiment: Ratio of drug level in cingulate cortex to cerebellum in baboon at 111 +/- 18 MBq, iv after 175 mins by PET analysis; format: ADME, organism-based; conditions: papio anubis, in vivo
[27] = Binding to baboon plasma proteins; conditions: papio anubis
Nucleic Acid [28] = experiment: Ratio of drug level in thalamus to cerebellum in baboon at 111 +/- 18 MBq, iv after 175 mins by PET analysis; format: ADME, organism-based; conditions: papio anubis, in vivo
[29] = Metabolic stability of the compound in baboon plasma assessed as unmetabolized parent fraction after 120 mins by HPLC analysis; format: ADME, cell-free; conditions: papio anubis, read-out: Stability; how it was run: as §2
Nucleic Acid [30] = experiment: Ratio of drug level in temporal cortex to cerebellum in baboon at 111 +/- 18 MBq, iv after 175 mins by PET analysis; format: ADME, organism-based; conditions: papio anubis, in vivo
[31] = Metabolic stability of the compound in baboon plasma assessed as unmetabolized parent fraction after 60 mins by HPLC analysis; format: ADME, cell-free; conditions: papio anubis, read-out: Stability; how it was run: as §2
[32] = Drug uptake in baboon cingulate at 111 +/- 18 MBq, iv by PET analysis in presence of WAY100635; format: ADME, organism-based, Cingulate cortex; conditions: papio anubis, in vivo; how it was run: as §3
[33] = Drug uptake in baboon anterior cingulate at 111 +/- 18 MBq, iv by PET analysis in presence of WAY100635; format: ADME, organism-based; conditions: papio anubis, in vivo; how it was run: as §3
[34] = Drug uptake in baboon amygdala at 111 +/- 18 MBq, iv by PET analysis in presence of WAY100635; format: ADME, organism-based; conditions: papio anubis, in vivo; how it was run: as §3
[35] = Metabolic stability of the compound in baboon plasma assessed as unmetabolized parent fraction after 90 mins by HPLC analysis; format: ADME, cell-free; conditions: papio anubis, read-out: Stability; how it was run: as §2

Cn1c(=O)cnn(CCCCN2CCN(c3ccccc3OCC[18F])CC2)c1=O
Tmax [1]: 3 min | Tmax [2]: 3 min | Ratio (Nucleic Acid [3]): 1.8 | Ratio (Nucleic Acid [4]): 2.4 | Tmax [5]: 3 min | remaining at 0.5 h [6]: 51% | Drug uptake [7]: Active | Tmax [8]: 3 min | plasma protein binding (Plasma): 11.5% | Ratio (Nucleic Acid [9]): 2.5 | Ratio (Nucleic Acid [10]): 2.3 | Drug uptake [11]: Active | remaining at 3 h [12]: 18% | Drug uptake [13]: Active | Drug uptake [14]: Active | remaining at 0.2 h [15]: 74% | Drug metabolism (Papio anubis): Active | Tmax [16]: 3 min | remaining at 2.5 h [17]: 21.5% | Drug uptake [18]: Active | Tmax [19]: 3 min | Ratio (Nucleic Acid [20]): 4 | Drug uptake [21]: Active | remaining at 2 min [22]: 98% | Drug uptake [23]: Active | Ratio (Nucleic Acid [24]): 1.75 | Tmax [25]: 3 min | Ratio (Nucleic Acid [26]): 1.8 | plasma protein binding [27]: 35% | Ratio (Nucleic Acid [28]): 2 | remaining at 2 h [29]: 23.5% | Ratio (Nucleic Acid [30]): 2 | remaining at 1 h [31]: 37% | Drug uptake [32]: Active | Drug uptake [33]: Active | Drug uptake [34]: Active | remaining at 1.5 h [35]: 32.5%
